Test results reported in ChEMBL document CHEMBL4373711, “Development of 3,5-Dinitrophenyl-Containing 1,2,4-Triazoles and Their Trifluoromethyl Analogues as Highly Efficient Antitubercular Agents Inhibiting Decaprenylphosphoryl-β-d-ribofuranose 2'-Oxidase” (J Med Chem, 2019).
In brackets after ≈: the same amount, converted by molar mass. Activity calls are given as the source filed them. No cut-off for these calls is given here.

Tests used:
Mycobacterium kansasii [1] = assay: Antimycobacterial activity against Mycobacterium kansasii 6509/96 after 14 days; type: functional; conditions: 6509/96, 336 h
In short: (§1)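 Microdilution in Šula's semisynthetic medium; compounds in DMSO at 32–0.03 µM. Inoculum from 1.0 McFarland suspension diluted 10-4. […] Isoniazid and rifampicin as reference drugs.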

[2] = biological target: T1, Decaprenylphosphoryl-beta-D-ribose oxidase (Mycobacterium tuberculosis (strain ATCC 25618 / H37Rv)) (UniProt P9WJF1); assay: Inhibition of DprE1 in Mycobacterium tuberculosis H37Rv assessed as accumulation of trehalose dimycolates at 100 times MIC measured after 24 hrs in presence of [14C]-acetate by TLC-based autoradiography
T1 sequence (whole entry): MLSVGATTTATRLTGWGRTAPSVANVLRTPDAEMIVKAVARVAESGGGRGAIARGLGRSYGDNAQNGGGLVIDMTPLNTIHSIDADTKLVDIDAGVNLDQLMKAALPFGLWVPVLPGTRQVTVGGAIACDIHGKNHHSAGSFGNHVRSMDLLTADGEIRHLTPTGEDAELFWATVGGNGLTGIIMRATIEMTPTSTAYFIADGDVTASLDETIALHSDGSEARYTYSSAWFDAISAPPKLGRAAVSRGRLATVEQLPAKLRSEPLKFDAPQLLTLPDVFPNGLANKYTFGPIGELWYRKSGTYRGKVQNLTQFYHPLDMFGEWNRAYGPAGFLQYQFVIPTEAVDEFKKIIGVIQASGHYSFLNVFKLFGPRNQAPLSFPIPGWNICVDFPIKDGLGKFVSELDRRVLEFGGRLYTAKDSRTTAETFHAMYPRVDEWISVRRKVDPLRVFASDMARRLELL
In short: (§2)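 M. tuberculosis H37Rv cultures were exposed to compound at final 10× or 100× MIC, or to DMSO, together with [14C]-acetate at 1 µCi/ml final. After 24 h, lipids were extracted in CHCl3/CH3OH (2:1) for 2 h at 65 °C and given two Folch washes. Extracts were run on TLC in CHCl3/CH3OH/H2O (20:4:0.5), then autoradiographed for 7 days at -80 °C.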

[3] = Cytotoxicity against human HepG2 cells assessed as cell viability at 30 uM after 48 hrs by CellTiter 96 aqueous one solution assay relative to control; type: cell-based; conditions: read-out: Activity
In short: (§3)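 HepG2 (DMEM, 10% FBS, 1 mM pyruvate) or A431 (DMEM, 10% FBS) seeded 10,000 cells/well, 24 h at 37 °C, 5% CO2, then 30 µM compound for 48 h. MTS reagent 60 min, absorbance 490 nm, background subtracted; 0.1% DMSO vehicle = 100%, 10% SDS = 0% viability.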

Candida tropicalis = assay: Antifungal activity against Candida tropicalis ATCC 750 CCM 8264 at highest concentration measured after 24 to 48 hrs by alamar blue dye based broth microdilution assay; type: functional, organism-based
[4] = system: Mycobacterium tuberculosis; assay: Antimycobacterial activity against Mycobacterium tuberculosis H37Rv CNCTC My 331/88 after 14 days; type: functional; conditions: H37Rv CNCTC My 331/88, 336 h
In short: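 M. tuberculosis strains (H37Rv and clinical MDR/XDR isolates) tested by microdilution in Šula's semisynthetic medium. Compounds were dissolved in DMSO and tested at 32 to 0.03 µM in twofold steps. Inoculum was a 1.0 McFarland suspension diluted 10-3. Plates were incubated at 37 °C and read at 14 and 21 days.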

[5] = Cytotoxicity against human A431 cells assessed as cell viability at 30 uM after 48 hrs by CellTiter 96 aqueous one solution assay relative to control; type: cell-based, A-431; conditions: read-out: Activity; in short: as §3
A-431 = assay: Cytotoxicity against human A431 cells assessed as reduction in cell viability after 48 hrs by CellTiter 96 aqueous one solution assay; type: cell-based; conditions: A-431, 48 h
Serratia marcescens = assay: Antibacterial activity against Serratia marcescens at highest concentration measured after 24 to 48 hrs by alamar blue dye based broth microdilution assay; type: functional, organism-based
[6] = biological target: T1, Decaprenylphosphoryl-beta-D-ribose oxidase (Mycobacterium tuberculosis (strain ATCC 25618 / H37Rv)); assay: Inhibition of DprE1 in Mycobacterium tuberculosis H37Rv assessed as accumulation of trehalose monomycolates at 10 times MIC measured after 24 hrs in presence of [14C]-acetate by TLC-based autoradiography; in short: as §2
Mycobacterium kansasii [7] = assay: Antimycobacterial activity against Mycobacterium kansasii CNCTC My 235/80 after 14 days; type: functional; conditions: CNCTC My 235/80, 336 h; in short: as §1
Candida parapsilosis = assay: Antifungal activity against Candida parapsilosis ATCC 22019 CCM 8260 at highest concentration measured after 24 to 48 hrs by alamar blue dye based broth microdilution assay; type: functional, organism-based
[8] = system: Staphylococcus epidermidis; assay: Antibacterial activity against Staphylococcus epidermidis at highest concentration measured after 24 to 48 hrs by alamar blue dye based broth microdilution assay; type: functional, organism-based
Mycobacterium kansasii [9] = assay: Antimycobacterial activity against Mycobacterium kansasii 6509/96 after 7 days; type: functional; conditions: 6509/96, 168 h; in short: as §1
Aspergillus fumigatus = assay: Antifungal activity against Aspergillus fumigatus ATCC 204305 at highest concentration measured after 24 to 48 hrs by alamar blue dye based broth microdilution assay; type: functional, organism-based
[10] = biological target: T1, Decaprenylphosphoryl-beta-D-ribose oxidase (Mycobacterium tuberculosis (strain ATCC 25618 / H37Rv)); assay: Inhibition of DprE1 in Mycobacterium tuberculosis H37Rv assessed as accumulation of trehalose monomycolates at 100 times MIC measured after 24 hrs in presence of [14C]-acetate by TLC-based autoradiography; in short: as §2
Mycobacterium kansasii [11] = assay: Antimycobacterial activity against Mycobacterium kansasii CNCTC My 235/80 after 21 days; type: functional; conditions: CNCTC My 235/80, 504 h; in short: as §1
Mycobacterium kansasii [12] = assay: Antimycobacterial activity against Mycobacterium kansasii 6509/96 after 21 days; type: functional; conditions: 6509/96, 504 h; in short: as §1
Staphylococcus aureus = assay: Antibacterial activity against Staphylococcus aureus subsp. aureus ATCC 29213 CCM 4223 at highest concentration measured after 24 to 48 hrs by alamar blue dye based broth microdilution assay; type: functional, organism-based
HepG2 = assay: Cytotoxicity against human HepG2 cells assessed as reduction in cell viability after 48 hrs by CellTiter 96 aqueous one solution assay; type: cell-based; conditions: HepG2, 48 h
Pseudomonas aeruginosa = assay: Antibacterial activity against Pseudomonas aeruginosa ATCC 27853 CCM 3955 at highest concentration measured after 24 to 48 hrs by alamar blue dye based broth microdilution assay; type: functional, organism-based
[13] = Selectivity index, ratio of IC50 for human A431 cells to MIC>99 for antimycobacterial activity against Mycobacterium kansasii CNCTC My 235/80 after 7 days; type: toxicity; conditions: read-out: Selectivity Index
[14] = Selectivity index, ratio of IC50 for human A431 cells to MIC>99 for antimycobacterial activity against Mycobacterium kansasii CNCTC My 235/80 after 14 days; type: toxicity; conditions: read-out: Selectivity Index
[15] = Selectivity index, ratio of IC50 for human A431 cells to MIC>99 for antimycobacterial activity against Mycobacterium kansasii CNCTC My 235/80 after 21 days; type: toxicity; conditions: read-out: Selectivity Index
[16] = Selectivity index, ratio of IC50 for human A431 cells to MIC>99 for antimycobacterial activity against Mycobacterium kansasii 6509/96 after 14 days; type: toxicity; conditions: read-out: Selectivity Index
[17] = Selectivity index, ratio of IC50 for human A431 cells to MIC>99 for antimycobacterial activity against XDR Mycobacterium tuberculosis Praha 131 after 21 days; type: toxicity; conditions: read-out: Selectivity Index
[18] = Selectivity index, ratio of IC50 for human A431 cells to MIC>99 for antimycobacterial activity against XDR Mycobacterium tuberculosis Praha 131 after 14 days; type: toxicity; conditions: read-out: Selectivity Index

Row | SMILES | MIC99 (Mycobacterium kansasii [1]) [µM] | inhibition [2] | viability at 48 h, 30 µM [3] [%] | Activity (Candida tropicalis) | MIC99 [4] [µM] | viability at 48 h, 30 µM [5] [%] | IC50 (A-431) [µM] | Activity (Serratia marcescens) | inhibition [6] | MIC99 (Mycobacterium kansasii [7]) [µM] | Activity (Candida parapsilosis) | Activity [8] | MIC99 (Mycobacterium kansasii [9]) [µM] | Activity (Aspergillus fumigatus) | inhibition [10] | MIC99 (Mycobacterium kansasii [11]) [µM] | MIC99 (Mycobacterium kansasii [12]) [µM] | Activity (Staphylococcus aureus) | IC50 (HepG2) [µM] | Activity (Pseudomonas aeruginosa) | also measured
1 | O=[N+]([O-])c1cc(-c2nnc(SCc3ccccc3)n2Cc2ccccc2)cc([N+](=O)[O-])c1 | 0.03 (≈ 0.0134 µg/mL) | Active | 106 | inactive | 0.03 (≈ 0.0134 µg/mL) | 111 | > 30 | inactive | inactive | 0.03 (≈ 0.0134 µg/mL) | inactive | inactive | 0.03 (≈ 0.0134 µg/mL) | inactive | Active | 0.03 (≈ 0.0134 µg/mL) | 0.03 (≈ 0.0134 µg/mL) | inactive | > 30 | inactive | 
2 | CCCCCCn1c(SCc2cc([N+](=O)[O-])cc([N+](=O)[O-])c2)nnc1-c1ccccc1 | 2 (≈ 0.883 µg/mL) | inactive |  | inactive | 1 (≈ 0.442 µg/mL) |  |  | inactive | inactive | 1 (≈ 0.442 µg/mL) | inactive | inactive | 1 (≈ 0.442 µg/mL) | inactive | inactive | 2 (≈ 0.883 µg/mL) | 2 (≈ 0.883 µg/mL) | inactive |  | inactive | 
3 | COc1ccc(Cn2c(SCc3cc([N+](=O)[O-])cc([N+](=O)[O-])c3)nnc2-c2ccccc2)cc1 |  | inactive | 133 | inactive | 1 (≈ 0.478 µg/mL) | 127 | > 30 | inactive | inactive | 2 (≈ 0.955 µg/mL) | inactive | inactive |  | inactive | inactive | 2 (≈ 0.955 µg/mL) |  | inactive | > 30 | inactive | 
4 | O=[N+]([O-])c1cc(-c2nnc(SCc3ccccc3)n2Cc2ccccc2)cc(C(F)(F)F)c1 | 0.03 (≈ 0.0141 µg/mL) |  | 18 | inactive | 0.03 (≈ 0.0141 µg/mL) | 37 | 10.1 | inactive | Active | 0.03 (≈ 0.0141 µg/mL) | inactive | inactive | 0.03 (≈ 0.0141 µg/mL) | inactive |  | 0.03 (≈ 0.0141 µg/mL) | 0.03 (≈ 0.0141 µg/mL) | inactive | 21.5 | inactive | selectivity ratio at 168 h [13]: > 100; selectivity ratio at 336 h [14]: > 100; selectivity ratio at 504 h [15]: > 100; selectivity ratio at 336 h [16]: > 100; selectivity ratio at 504 h [17]: > 100; selectivity ratio at 336 h [18]: > 100
5 | COc1ccc(CSc2nnc(-c3cc([N+](=O)[O-])cc([N+](=O)[O-])c3)n2Cc2ccccc2)cc1 | 0.03 (≈ 0.0143 µg/mL) | Active | 104 | inactive | 0.03 (≈ 0.0143 µg/mL) | 92 | > 30 | inactive | inactive | 0.03 (≈ 0.0143 µg/mL) | inactive | inactive | 0.03 (≈ 0.0143 µg/mL) | inactive | Active | 0.03 (≈ 0.0143 µg/mL) | 0.03 (≈ 0.0143 µg/mL) | inactive | > 30 | inactive | 
6 | COc1ccc(CSc2nnc(-c3cc([N+](=O)[O-])cc(C(F)(F)F)c3)n2Cc2ccccc2)cc1 | 1 (≈ 0.501 µg/mL) |  | 86 | inactive | 0.5 (≈ 0.25 µg/mL) | 74 | > 30 | inactive | Active | 0.5 (≈ 0.25 µg/mL) | inactive | inactive | 0.5 (≈ 0.25 µg/mL) | inactive |  | 0.5 (≈ 0.25 µg/mL) | 1 (≈ 0.501 µg/mL) | inactive | > 30 | inactive | 
